Screening results deposited in PubChem by Johns Hopkins Ion Channel Center.
KCNQ1 pot: potentiators or activators of KCNQ1 channel, primary screen, cell-based, thallium flux, high-throughput; CHO-K1 KCNQ1, thallium flux FluxOR fluorescence; stronger effect = higher value; AID 2648, 2010; actives 0.35% (n = 310,000); B-score at 10 µM;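 active = fluorescence ratio B-score, a plate-corrected score, at least three library SD, with initial intensity B-score within 5 SD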
Target sequence (P51787 whole entry, looked up): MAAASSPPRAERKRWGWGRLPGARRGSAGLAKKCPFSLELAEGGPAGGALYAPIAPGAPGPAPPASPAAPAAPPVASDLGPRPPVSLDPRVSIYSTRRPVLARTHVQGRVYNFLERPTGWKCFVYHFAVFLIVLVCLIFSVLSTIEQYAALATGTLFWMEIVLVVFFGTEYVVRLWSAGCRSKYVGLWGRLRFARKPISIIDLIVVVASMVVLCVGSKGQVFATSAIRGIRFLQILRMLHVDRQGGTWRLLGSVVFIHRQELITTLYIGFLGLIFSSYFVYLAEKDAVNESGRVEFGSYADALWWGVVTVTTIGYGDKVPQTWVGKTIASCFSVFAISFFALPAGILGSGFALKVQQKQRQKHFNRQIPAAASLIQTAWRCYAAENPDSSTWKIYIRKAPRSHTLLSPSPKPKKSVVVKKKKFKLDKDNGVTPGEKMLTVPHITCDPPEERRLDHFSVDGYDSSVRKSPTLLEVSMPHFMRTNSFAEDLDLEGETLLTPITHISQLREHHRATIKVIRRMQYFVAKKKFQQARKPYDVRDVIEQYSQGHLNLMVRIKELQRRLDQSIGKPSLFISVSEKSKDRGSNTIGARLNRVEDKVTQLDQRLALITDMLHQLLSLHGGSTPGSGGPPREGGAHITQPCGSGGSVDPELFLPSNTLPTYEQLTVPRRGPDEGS
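Medium – assay buffer, equal DMSO in all wells · Material – CHO-K1 cell line with stable KCNQ1 potassium channel expression · Signal – kinetic FluxOR thallium fluorescence, 10-s 1-Hz baseline, 110-s post-stimulus read · Compound – single concentration per compound, DMSO matched to controls · Schedule – 37 °C overnight plating, 90-min dark dye load, 20-min compound pretreatment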
KCNK3 block: human KCNK3 channel inhibitors, primary screen, CHO cells, FluxOR thallium flux, B-score. Potassium channel subfamily K member 3 (Homo sapiens), O14649. FluxOR fluorescence; stronger effect = lower value. B-score at 10 µM. actives 0.84% (n = 340,000). AID 602410, 2012;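 active = B-score under library mean minus 4 SD, starting fluorescence ratio at most library mean plus 5 SD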;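 note: more negative B-score means stronger inhibition of thallium flux through KCNK3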
KCNQ1 block: inhibitors of human KCNQ1 channel, primary screen, cell-based, thallium flux, high-throughput | Potassium voltage-gated channel subfamily KQT member 1 (Homo sapiens), P51787 | CHO-K1 KCNQ1, FluxOR thallium flux fluorescence; stronger effect = higher value | B-score at 10 µM | actives 1.3% (n = 310,000);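 active = compounds whose thallium flux B-score, printed positive for inhibition, exceeds three library SD while starting fluorescence stays within three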;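 note: channel opened by potassium depolarization with thallium stimulus after 20 min compound exposure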
KCNK9 inh: KCNK9 potassium channel inhibitors, primary screen, HEK293 cells, thallium flux; Potassium channel subfamily K member 9 (Homo sapiens), Q9NPC2; FluxOR thallium flux fluorescence; stronger effect = lower value; B-score at 10 µM; actives 1.2% (n = 310,000);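 active = ratio B-score over 3 SD below the library mean, with starting fluorescence within 5 SD of its mean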;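 note: negative B-score means less thallium flux so channel inhibition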
hERG protect: hERG rescue from dofetilide block, primary screen, cell-based, CHO-hERG, FluxOR thallium flux, dofetilide IC70; dofetilide IC70 present; activation (rescue from dofetilide block), less the hit threshold, % at 10 µM; actives 0.51% (n = 310,000); AID 1511, 2009;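 active = activation above the mean of controls blocked by dofetilide plus 5 SD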;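 note: thallium influx through hERG after potassium depolarization seen as dye fluorescence rise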
* hit, by the source's call; i = inactive; / = no result given. Most compounds without a hit are left out; they make up all but 3.1% or so of the library.

SMILES | KCNQ1 pot | KCNK3 block | KCNQ1 block | KCNK9 inh | hERG protect
COc1ccc(N2CCN(c3nccs3)CC2)cc1 | i | i | i | i | -10
O=C(Cc1ccc(Cl)cc1)NC1CCCCCC1 | i | i | i | i | -4
Cc1ccc(S(=O)(=O)NCc2ccccc2)cc1C(=O)N1CCCCCCC1 | i | i | i | i | -18
Fc1ccc(-c2nnn(Cc3ccc(F)cc3Cl)n2)cc1 | i | i | i | i | -3
Clc1cccc(CN2CCSCC2)c1 | i | i | i | i | -3
CC(C)CN1CCC(=O)N(CCOc2ccccc2)CC1 | i | i | i | i | -5
COc1ccc2[nH]c3c(c2c1)CCN1C(=O)C(CC(=O)NCCC2=CCCCC2)C[C@H](C(=O)N2CCOCC2)[C@@]31C (stereo partly drawn) | / | i | / | / | /
Cc1c(C(C)(C)C)s/c(=N/S(=O)(=O)c2ccccc2)n1C | i | i | i | i | -3
CC(C)c1ccc(-c2csc3nc[nH]c(=O)c23)cc1 | i | i | i | i | -6
CCCC1=Nc2cc(C(=O)N3CCN(c4ccccn4)CC3)ccc2Sc2ccc(C)cc21 | i | i | 7* | i | -19
Cc1ccc(S(=O)(=O)c2c(C)cc(C)nc2Oc2cccc(C(F)(F)F)c2)cc1 | i | i | i | -7.3* | -6
CN(C)CCCNS(=O)(=O)c1ccc(NC2CCCCCC2)c([N+](=O)[O-])c1 | i | i | 8* | i | -14
O=C(CCCN1C(=O)NC2(CCCC2)C1=O)Nc1cccc(S(=O)(=O)N2CCOCC2)c1 | / | i | / | / | /
Cc1ccc(SCC(=O)Nc2cc(S(=O)(=O)N3CCCCC3)ccc2C)cc1 | / | i | / | / | /
CCCc1cc(-c2[nH]ncc2-c2ccc3c(c2)OCCCO3)c(O)cc1O | i | i | 6* | i | -28
CCOC(=O)[C@H](C)N1[C@H](C)[C@H](c2ccccc2)Oc2ccc(Cl)cc2S1(=O)=O | / | i | / | / | /
CC1CCN(c2nc(Cl)nc(Nc3ccc([N+](=O)[O-])cc3)n2)CC1 | i | i | 8* | i | -5
COc1ccc(-c2csc(NC(=O)C3=NN(c4ccccc4)C(=O)CC3)n2)cc1 | 105* | i | i | i | -11
CCc1nnc(NC(=O)CCC(=O)N2CCN(C3CCCCC3)CC2)s1 | 13* | i | i | i | 4
O=C(N/N=C\c1ccc(-c2ccccc2[N+](=O)[O-])o1)C1COc2ccccc2O1 (stereo not drawn) | i | i | i | -6.8* | -20
COc1ccc(C(=O)NC(=S)NNC(=O)c2ccc(C)cc2)cc1 | 13* | i | i | i | -6
COc1ccc(C)cc1NC(=O)c1cc2c(=O)n3ccccc3nc2n1C | i | i | i | i | 50*
O=C(O)CN1C(=O)C(=O)N(Cc2ccc(C(F)(F)F)cc2)C1=O | i | i | i | i | 5.4*
COc1ccc(OC)c(NC(=S)N2CCC(C(O)(c3ccccc3)c3ccccc3)CC2)c1 | 44* | i | i | i | -5
CCCCNC(=O)c1sc(=S)n2c1[nH]c(=O)c1ccc(C(=O)NCCc3ccc(OC)c(OC)c3)cc12 | i | -10* | i | i | -20
CN1CCc2c(OCc3ccc(F)cc3)cccc2C1=O | i | i | i | i | -15
Cc1cccc(-n2ncc3c(N4CC(C)CC(C)C4)ncnc32)c1 (stereo not drawn) | i | i | i | -7.1* | -9
S=c1[nH]c(-c2ccccc2)cs1 | 44* | i | i | i | 61*
COc1ccc(N2CCN(C(=O)CN3C(=O)NC4(CCCCC4C)C3=O)CC2)cc1 (stereo not drawn) | / | i | / | / | /
Oc1ccccc1C=Nc1ccccc1-c1nc2ccccc2[nH]1 | i | i | i | i | -7
